Laboratory results: ChEMBL document CHEMBL1127787, “1,2,3-Triazole-[2',5'-bis-O-(tert-butyldimethylsilyl)-beta-D- ribofuranosyl]-3'-spiro-5"-(4"-amino-1",2"-oxathiole 2",2"-dioxide) (TSAO) analogues: synthesis and anti-HIV-1 activity” (J Med Chem, 1994)

Columns and labels:
CCRF-CEM [1] = test: Tested for the inhibitory activity of virus induced giant cell formation in HIV-1 infected CEM cells; format: functional, cell-based; conditions: Homo sapiens
CCRF-CEM [2] = test: Tested for the inhibitory activity of virus induced giant cell formation in HIV-2 infected CEM cells; format: functional, cell-based; conditions: Homo sapiens
MT4 [3] = test: Tested for the inhibitory activity of HIV-1 infected MT-4 cells; format: functional, cell-based; conditions: Homo sapiens
In short: (§1)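 MT-4 cells (5 × 10^5/mL) grown in RPMI-1640 with 10% FCS, 2 mM L-glutamine and 0.075% NaHCO3. Infected with HIV-1 or HIV-2 at 100 CCID50/mL and mixed with compound dilutions (100 to 0.006 µg/mL). After 5 days viable cells were counted by trypan blue staining. EC50 is the concentration that reduces viable-cell loss in infected cultures by 50%.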

MT4 [4] = test: Tested for the inhibitory activity of HIV-2 infected MT-4 cells; format: functional, cell-based; conditions: Homo sapiens; in short: as §1
MT4 [5] = test: Tested for the cytotoxic concentration required to reduce the number of viable mock infected MT-4 cells; format: functional; conditions: Homo sapiens
In short: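 Mock-infected MT-4 cells (5 × 10^5/mL) in RPMI-1640 with 10% FCS were exposed to compound dilutions (100 to 0.006 µg/mL). Viable cells were counted by trypan blue at day 5; about 150-200 cells were counted in controls. CC50 is the concentration that reduces viable cell number by 50%.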

MT4 [6] = test: Tested for the ratio between CC50 (MT-4) to EC50 (MT-4); format: functional, Homo sapiens

Structure (SMILES)	EC50 (CCRF-CEM [1])	EC50 (CCRF-CEM [2])	EC50 (MT4 [3])	EC50 (MT4 [4])	CC50 (MT4 [5])	Ratio (MT4 [6])
COC(=O)c1cn([C@@H]2O[C@H](CO[Si](C)(C)C(C)(C)C)[C@@]3(OS(=O)(=O)C=C3NC(C)=O)[C@H]2O[Si](C)(C)C(C)(C)C)nn1	28000 nM	> 32 µM	≥ 32000 nM	> 32 µM	56 µM	<=1.7
CC(C)(C)[Si](C)(C)OC[C@H]1O[C@@H](n2nncc2CCCCl)[C@H](O[Si](C)(C)C(C)(C)C)[C@]12OS(=O)(=O)C=C2N	820 nM	> 7 µM	1900 nM	> 164 µM	79 µM	40.6
COC(=O)c1nnn([C@@H]2O[C@H](CO[Si](C)(C)C(C)(C)C)[C@@]3(OS(=O)(=O)C=C3N)[C@H]2O[Si](C)(C)C(C)(C)C)c1C(=O)OC	530 nM	> 30 µM	480 nM	> 150 µM	111 µM	231
CC(C)(C)[Si](C)(C)OC[C@H]1O[C@@H](n2cc([Si](C)(C)C)nn2)[C@H](O[Si](C)(C)C(C)(C)C)[C@]12OS(=O)(=O)C=C2N	2800 nM	> 2.6 µM	≥ 6600 nM	> 6.6 µM	9.5 µM	<=1.44
Cc1ccnc2c1NC(=O)c1cccnc1N2C1CC1 [NEVIRAPINE]	110 nM	> 80 µM	120 nM	> 80 µM	> 80 µM	>625
COC(=O)c1cnnn1[C@@H]1O[C@H](CO[Si](C)(C)C(C)(C)C)[C@@]2(OS(=O)(=O)C=C2N)[C@H]1O[Si](C)(C)C(C)(C)C	130 nM	> 40 µM	900 nM	> 150 µM	128 µM	142
CC(C)(C)[Si](C)(C)OC[C@H]1O[C@@H](n2nncc2CBr)[C@H](O[Si](C)(C)C(C)(C)C)[C@]12OS(=O)(=O)C=C2N	> 1300 nM	> 6 µM	≥ 6000 nM	> 6 µM	13 µM	<2.1
CC(=O)c1cnnn1[C@@H]1O[C@H](CO[Si](C)(C)C(C)(C)C)[C@@]2(OS(=O)(=O)C=C2N)[C@H]1O[Si](C)(C)C(C)(C)C	1100 nM	> 70 µM	2300 nM	> 35 µM	69 µM	30
CCOC(OCC)c1cn([C@@H]2O[C@H](CO[Si](C)(C)C(C)(C)C)[C@@]3(OS(=O)(=O)C=C3N)[C@H]2O[Si](C)(C)C(C)(C)C)nn1	> 150000 nM	> 150 µM	73000 nM	> 150 µM	> 150 µM	>2.1
COC(=O)c1cn([C@@H]2O[C@H](CO[Si](C)(C)C(C)(C)C)[C@@]3(OS(=O)(=O)C=C3N)[C@H]2O[Si](C)(C)C(C)(C)C)nn1	180 nM	> 40 µM	600 nM	> 150 µM	≥ 150 µM	>=249
